Reference: ChEMBL document CHEMBL1157933, “The anti-cancer, anti-inflammatory and tuberculostatic activities of a series of 6,7-substituted-5,8-quinolinequinones” (Bioorg Med Chem, 2010)

Assays:
[1] = system: HL-60; test: Antiproliferative activity against human HL60 cells after 48 hrs by MTT assay; type: functional, cell-based; conditions: HL-60, 48 h
[2] = Antiinflammatory activity in human neutrophils assessed as inhibition of PMA-induced superoxide production after 20 mins by WST1 assay; type: functional, cell-based; conditions: Neutrophil
[3] = Antiproliferative activity against human T cells after 48 hrs by MTT assay; type: cell-based; conditions: T-cell
How it was run: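 Healthy-donor PBMC (Ficoll-hypaque) activated 2 days with CD2/CD3/CD28-loaded anti-biotin beads, then expanded 2–4 days with 20 U/mL IL-2. Cells plated at 0.2 × 10^6 cells/mL in complete RPMI with varied compound concentrations for 48 h at 37 °C; MTT 2 h, SDS/DMF lysis overnight, absorbance 570 nm. Triplicate, mean reported.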

Row | Structure (SMILES) | IC50 [1] [µM] | IC50 [2] [µM] | IC50 [3] [µM]
1 | Cc1ccc2c(n1)C(=O)C(Cl)=C(Cl)C2=O | 18.7 | 3.4 | 44.9
2 | CNC1=C(Sc2ccccc2)C(=O)c2ncccc2C1=O | 8.03 | > 150 | 12.2
3 | O=C1C(NCCBr)=C(Cl)C(=O)c2ncccc21 | 1.65 | 20 | 2.56
4 | CS(=O)(=O)C1=C(N)C(=O)c2cccnc2C1=O | 4.53 | > 200 | 19.3
5 | O=C1C(Sc2ccccc2)=C(Sc2ccccc2)C(=O)c2ncccc21 | 3.68 | 24.8 | 7.77
6 | CNC1=C(SC)C(=O)c2cccnc2C1=O | 7.92 | > 200 | 7.57
7 | Oc1c(Sc2ccccc2)c(Sc2ccccc2)c(O)c2ncccc12 | 6.95 | 2.3 | 10
8 | O=C1C(Cl)=C(NCCBr)C(=O)c2ncccc21 | 1.2 | 20.7 | 2.5
9 | CSC1=C(N)C(=O)c2cccnc2C1=O | 7.64 | > 150 | 8.32
10 | Cc1ccc2c(n1)C(=O)C(Cl)=C(NCCBr)C2=O | 1.3 | 34.2 | 2.23
11 | O=C1c2cccnc2C(=O)C2SCCNC12 (stereo not drawn) | 4.24 | > 200 | 5.88
12 | CSC1=C(SC)C(=O)c2ncccc2C1=O | 1.23 | 0.11 | 1.69
13 | O=C1C(NC(c2ccccc2)c2ccccc2)=C(Cl)C(=O)c2ncccc21 | 2.45 | 33.9 | 2.59
14 | Cc1ccc(S(=O)(=O)C2=C(S(=O)(=O)c3ccc(C)cc3)C(=O)c3ncccc3C2=O)cc1 | 61.6 | > 200 | 40.5
15 | Cc1ccc2c(n1)C(=O)C(NCCBr)=C(Cl)C2=O | 1.21 | 73.2 | 1.59
16 | CNC1=C([S+](C)[O-])C(=O)c2ncccc2C1=O (stereo not drawn) | 12.1 | > 200 | 11.8
17 | O=C1C(NCCCl)=C(Cl)C(=O)c2ncccc21 | 1.62 | 37 | 2.29
18 | CNC1=C(Cl)C(=O)c2cccnc2C1=O | 4.3 | 41.1 | 5.21
19 | CNC1=C(Cl)C(=O)c2ncccc2C1=O | 2.45 | 78.9 | 3.56
20 | CNC1=C([S+](C)[O-])C(=O)c2cccnc2C1=O (stereo not drawn) | 33.2 | > 200 | 13.4
21 | Cc1ccc(S(=O)(=O)C2=C(Cl)C(=O)c3ncccc3C2=O)cc1 | 38.1 | > 200 | 35.5
22 | O=C1C(Cl)=C(NCCCl)C(=O)c2ncccc21 | 1.94 | 31 | 2.27
23 | C[S+]([O-])C1=C(N)C(=O)c2cccnc2C1=O (stereo not drawn) | 1.3 | > 200 | 1.93
24 | CNC1=C(Sc2ccccc2)C(=O)c2cccnc2C1=O | 5.88 | 92.8 | 6.91
25 | O=C1C2=C(NCCS2)C(=O)c2ncccc21 | 3.52 | > 200 | 6.02
26 | CNC1=C(SC)C(=O)c2ncccc2C1=O | 3.44 | > 200 | 19.5
